Laboratory results as given in ChEMBL document CHEMBL1145729, “MMPs inhibitors: new succinylhydroxamates with selective inhibition of MMP-2 over MMP-3” (Bioorg Med Chem Lett, 2003).
Where “and” joins values, the source holds several entries; their conditions need not be identical. Equal values may be shown once.

What was measured:
[1] = biological target: T1, 72 kDa type IV collagenase (Homo sapiens, UniProt P08253); test: Inhibition of human matrix metalloprotease-2 (inactive)
Summary of the method: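 Fluorogenic peptide cleavage assay with substrate Mca-Pro-Leu-Gly-Leu-Dpa-Ala-Arg-NH2. The enzyme was recombinant pro-MMP-2 activated with APMA.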

Stromelysin-1 [2] = biological target: T2, Stromelysin-1 (Homo sapiens, UniProt P08254); test: Inhibition of human matrix metalloprotease-3 (inactive)
Summary of the method: (§1)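 Fluorogenic peptide cleavage assay with substrate Mca-Pro-Leu-Gly-Leu-Dpa-Ala-Arg-NH2. The enzyme was truncated recombinant MMP-3 lacking the PEX and pro domains, used instead of activated pro-MMP-3 because activation of the proenzyme was not reproducible.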

Stromelysin-1 [3] = biological target: T2, Stromelysin-1; test: Inhibition of human matrix metalloprotease-3; summary of the method: as §1
[4] = biological target: Matrix metalloproteinase (2 and 3) (Homo sapiens) (UniProt P08254+P08253); test: Selectivity ratio for Matrix metalloprotease-2 over Matrix metalloprotease-3 (IC50); format: protein assay
[5] = biological target: T1, 72 kDa type IV collagenase; test: Inhibition of human matrix metalloprotease-2

T2 sequence (P08254 whole entry, the tested form may be a part): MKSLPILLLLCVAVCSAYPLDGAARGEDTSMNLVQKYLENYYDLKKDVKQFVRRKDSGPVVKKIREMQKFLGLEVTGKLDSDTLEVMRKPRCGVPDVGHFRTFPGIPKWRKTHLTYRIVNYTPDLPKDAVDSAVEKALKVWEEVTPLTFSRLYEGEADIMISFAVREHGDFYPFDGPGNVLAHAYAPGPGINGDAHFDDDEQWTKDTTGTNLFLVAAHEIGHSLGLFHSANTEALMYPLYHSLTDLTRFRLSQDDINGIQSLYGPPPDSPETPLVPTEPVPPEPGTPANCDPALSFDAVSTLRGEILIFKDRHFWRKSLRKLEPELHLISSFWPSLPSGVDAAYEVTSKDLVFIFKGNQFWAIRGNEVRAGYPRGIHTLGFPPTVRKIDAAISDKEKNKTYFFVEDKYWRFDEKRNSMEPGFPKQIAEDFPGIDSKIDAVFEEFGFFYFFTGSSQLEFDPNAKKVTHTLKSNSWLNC
Matrix metalloproteinase (2 and 3) (Homo sapiens), sequence (P08253 whole entry, looked up): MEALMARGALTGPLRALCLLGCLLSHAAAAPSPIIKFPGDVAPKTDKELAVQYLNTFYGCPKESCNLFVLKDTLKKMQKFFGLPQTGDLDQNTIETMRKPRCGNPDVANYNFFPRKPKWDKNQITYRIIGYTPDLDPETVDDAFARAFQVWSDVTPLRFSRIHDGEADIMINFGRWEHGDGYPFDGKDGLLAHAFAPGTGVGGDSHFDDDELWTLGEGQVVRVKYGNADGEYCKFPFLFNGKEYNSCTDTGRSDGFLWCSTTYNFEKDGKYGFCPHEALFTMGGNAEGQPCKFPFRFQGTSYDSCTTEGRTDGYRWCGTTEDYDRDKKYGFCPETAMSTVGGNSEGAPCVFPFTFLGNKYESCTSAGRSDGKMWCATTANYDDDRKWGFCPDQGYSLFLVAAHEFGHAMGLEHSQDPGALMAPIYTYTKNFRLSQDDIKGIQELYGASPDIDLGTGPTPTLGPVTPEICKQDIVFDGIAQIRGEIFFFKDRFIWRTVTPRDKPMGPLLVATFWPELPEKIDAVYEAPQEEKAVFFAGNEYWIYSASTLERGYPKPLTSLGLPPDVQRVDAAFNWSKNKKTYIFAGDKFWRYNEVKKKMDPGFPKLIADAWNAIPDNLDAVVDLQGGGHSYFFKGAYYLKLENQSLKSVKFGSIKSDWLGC
Matrix metalloproteinase (2 and 3) (Homo sapiens), sequence (P08254 whole entry, looked up): as the sequence (P08254 whole entry, the tested form may be a part) above
T1 sequence (P08253 whole entry): as the sequence (P08253 whole entry, looked up) above

Structure (SMILES)	IC50 [1]	IC50 (Stromelysin-1 [2])	IC50 (Stromelysin-1 [3]) [nM]	Selectivity [4]	IC50 [5] [nM]
CNC(=O)[C@H](Cc1c[nH]c2ccccc12)NC(=O)/C(=C/C(C)C)CC(=O)NO [listing 1 of 3 here]				138 and 46	
CNC(=O)[C@H](Cc1c[nH]c2ccccc12)NC(=O)[C@@H](CC(=O)NO)CC(C)C [ILOMASTAT]			0.191		
CCOC(=O)[C@H](Cc1c[nH]c2ccccc12)NC(=O)/C(=C/C(C)C)CC(=O)NO			2340	392	5.97
CNC(=O)[C@H](Cc1c[nH]c2ccccc12)NC(=O)/C(=C/C(C)C)CC(=O)NO [listing 3 of 3 here]			910		19.6

The remaining lines, values ahead:

IC50 [1]	IC50 (Stromelysin-1 [2])	IC50 (Stromelysin-1 [3]) [nM]	Selectivity [4]	IC50 [5] [nM]	Structure (SMILES)
Not Active	Not Active				CNC(=O)[C@H](Cc1c[nH]c2ccccc12)NC(=O)/C(=C/C(C)C)CC(=O)OC
		665	116	5.73	CNC(=O)C(Cc1c(CCN(C)C)[nH]c2ccccc12)NC(=O)/C(=C/C(C)C)CC(=O)NO (centres undefined)
		179		1.3	CNC(=O)[C@H](Cc1c[nH]c2ccccc12)NC(=O)/C(=C/C(C)C)CC(=O)NO [listing 2 of 3 here]
